High-throughput results: PubChem BioAssay, Sanford-Burnham Center for Chemical Genomics
An excerpt weighted towards active compounds, which were near 2.4% of everything screened.
Scp1 inh – blocks human Scp-1 phosphatase activity; Recombinant Scp1, phosphopeptide, malachite green phosphate absorbance; AID 493091; actives 0.88% (n = 340,000); inhibition, % at 20 µM;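 active = inhibition above about 50% at 20 µM, limit read from the data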;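 note: plate controls were DMSO wells with enzyme for no effect and wells lacking enzyme for full effect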
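Material – SCP-1 phosphatase catalytic domain, residues 76-261 · Buffer or medium – Acidic Tris acetate buffer with magnesium and detergent · Also added – Phospho 17-mer peptide substrate · Compound – single 20 µM dose, 1% DMSO · Times – 45 min room-temperature reaction, 5 min colour, 30 min stabiliser · Technique – Phosphate-binding colour reagent, absorbance read at 630 nm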
DNMT1 block – inhibitors of human DNMT1; P26358; DNMT1 molecular beacon, Hinp1I cleavage, fluorescence; inhibition (reported as % activation of signal), % at 10 µM; actives 0.83% (n = 360,000); AID 588458; in the data active = inhibition above about 50%
STEP block – STEP (human) phosphatase inhibition; recombinant STEP, OMFP fluorogenic substrate, fluorescence; inhibition, % at 20 µM; actives 0.25% (n = 360,000); AID 588621;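 active = inhibition at 20 µM, scaled per plate between control wells, above about 37%, limit read from the data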;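 note: 0% = DMSO with enzyme and substrate and 100% = substrate only without enzyme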
Target sequence (P54829 whole entry, looked up): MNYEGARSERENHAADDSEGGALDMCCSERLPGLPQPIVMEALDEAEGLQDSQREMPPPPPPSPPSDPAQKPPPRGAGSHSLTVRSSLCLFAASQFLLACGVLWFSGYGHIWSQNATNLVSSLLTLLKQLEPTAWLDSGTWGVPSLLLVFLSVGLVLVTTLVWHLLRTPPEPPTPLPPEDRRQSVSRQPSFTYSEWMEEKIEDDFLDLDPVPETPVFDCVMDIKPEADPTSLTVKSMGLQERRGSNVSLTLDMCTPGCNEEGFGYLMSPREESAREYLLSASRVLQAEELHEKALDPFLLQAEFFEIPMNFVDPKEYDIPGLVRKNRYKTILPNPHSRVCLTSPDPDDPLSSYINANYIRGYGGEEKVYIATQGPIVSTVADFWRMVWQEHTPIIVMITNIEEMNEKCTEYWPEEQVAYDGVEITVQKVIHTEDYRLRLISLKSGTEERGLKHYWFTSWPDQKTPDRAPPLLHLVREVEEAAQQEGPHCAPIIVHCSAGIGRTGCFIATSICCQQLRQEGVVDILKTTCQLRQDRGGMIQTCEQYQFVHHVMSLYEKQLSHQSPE
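Material: STEP (striatal-enriched tyrosine phosphatase) enzyme, cell-free; Compound dosing: 20 µM single dose in 1% DMSO; Technique: fluorescence read at 480 nm ex / 540 nm em; Times: reaction 20 min, ambient temperature; Medium: 50 mM Bis-Tris pH 6.0 with 2.5 mM DTT and 0.005% Tween 20; Also added: OMFP at 25 µM.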
SUMO1 PPI mod – modulators of human SUMO1-mediated protein-protein interactions. AID 602429. SUMO1 binding to a labelled peptide, TR-FRET, 1 h. P63165. actives 0.33% (n = 360,000). inhibition, % at 20 µM; in the data active = inhibition above about 37%
Target sequence (P63165 whole entry, looked up): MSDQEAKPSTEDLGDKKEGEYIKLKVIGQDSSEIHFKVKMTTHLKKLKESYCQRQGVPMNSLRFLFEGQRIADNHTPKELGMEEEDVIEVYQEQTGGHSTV
LMPTP block – LMPTP (human) inhibition. P24666. inhibition, % at 20 µM. recombinant LMPTP-A, OMFP fluorogenic substrate, fluorescence intensity. actives 0.22% (n = 360,000);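 active = compounds that cut the enzyme signal by at least half of the control window in the single-dose screen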;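 note: plate controls were DMSO wells with enzyme plus substrate for no effect and substrate without enzyme for full effect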
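Assay system: LMPTP-A enzyme. Input: 0.625 nM LMPTP-A final. Probe or stimulus: 400 µM OMFP. Compound dosing: single 20 µM dose. Schedule: 50 min dark incubation at room temperature. Detection: fluorescence intensity of OMFP turnover product. Read-out: percent inhibition versus substrate-only and uninhibited controls. Benchmarks: no-enzyme low control, uninhibited high control.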
NadD inh – NadD (S. aureus) enzyme inhibition; purified NadD enzyme, colorimetric absorbance read-out; actives 0.78% (n = 360,000); inhibition, % at 20 µM; AID 602399; in the data active = inhibition above about 26%
Scp-1 conf – Scp-1 (human) inhibition, single-dose confirmed. inhibition, % at 20 µM. recombinant SCP-1 catalytic domain, phosphate release, malachite green absorbance. shares compounds with Scp1 inh. actives 61% (n = 2,500). AID 540281;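 note: plate controls were DMSO with enzyme for no effect and buffer wells lacking enzyme for full effect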
MG interference – interferes with malachite green readout, flagging false Scp-1 hits; shares compounds with Scp1 inh; Colorimetric interference counterscreen, malachite green absorbance 630 nm; 2,500 tested, under 10 active; apparent inhibition (interference), % at 20 µM;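 note: compounds added after enzyme reaction finished so only phosphate colour detection is probed; plate controls were DMSO wells with completed Scp-1 reaction for no effect and substrate wells lacking enzyme for full effect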
Scp-1 Tm shift – validation of human Scp-1 inhibitors by thermal shift binding. actives 25% (n = 1,500). AID 540329. thermal shift relative to vanadate control, % at 40 µM. shares compounds with Scp1 inh. Recombinant SCP1, Sypro Orange thermal shift Tm;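 active = substances whose mean melting-temperature shift, as a percentage of the reference inhibitor's shift, reaches about 5.3%, limit read from the data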;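 note: 0% = Tm of DMSO wells and 100% = Tm with sodium orthovanadate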
Starred values were filed as active, the others as inactive; . = no result shown.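 Rule for the calls, unless noted: active = inhibition of at least 30% at 20 µM; inactive = the rest.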

SMILES	Scp1 inh	DNMT1 block	STEP block	SUMO1 PPI mod	LMPTP block	NadD inh	Scp-1 conf	MG interference	Scp-1 Tm shift
Cc1cc2c(NC(=O)CC(C)(C)CC(=O)O)cccc2nn1	52*	-16	4	-1	1	-8	-8	-11	.
C=CCNC(=O)c1ccc(C2SCC(=O)N2Cc2ccco2)cc1 (centres undefined)	69*	0	1	-1	3	4	53*	-20	-3
O=C(Cc1c(F)cccc1Cl)NCC(=O)OCc1ccccc1	-11	-8	1	1	0	-4	.	.	.
C=CCOc1ccc(/C=C\c2nc(O)c([N+](=O)[O-])c(=O)[nH]2)cc1OCC	99*	19	6	7	1	-4	45*	-14	4
CC1CCCCN1C(=O)Cn1c(=O)oc2ccccc21 (centres undefined)	1	3	0	-4	0	-4	.	.	.
CCCn1cnnc1CNC(=O)[C@H]1O[C@@H](n2cnc3c(N)ncnc32)[C@H](O)[C@@H]1O	.	4	-2	2	-1	-4	.	.	.
Cc1ccsc1C(=O)N1CC=C(c2ccccc2)CC1	-4	0	-2	0	-1	0	.	.	.
CC(=O)N1CCc2cc(S(=O)(=O)NCCCOC(C)C)ccc21	-9	0	-2	-3	-1	-5	.	.	.
Cc1ccc(S(=O)(=O)OCC(=O)Nc2ccc(C(=O)O)c(O)c2)cc1	64*	46	6	2	0	3	48*	-13	7.6*
Cc1cc(=O)[nH]c(SCC(=O)NCCOc2ccccc2)n1	-9	0	1	2	-1	-6	.	.	.
COc1ccc(/C=C/c2ccc3ccccc3[n+]2C)cc1OC	99*	-2	0	-30	2	18	4	-6	.
Cc1nc(-c2ccccn2)nc(N2CCOCC2)c1Cl	-8	0	-1	-4	-1	2	.	.	.
C[C@@H]1CN([C@@H](C)CO)C(=O)c2cc(NS(C)(=O)=O)ccc2O[C@@H]1CN(C)S(=O)(=O)c1ccccc1	50*	1	1	-7	0	-3	9	-22	.
Nc1c(C=C2C=CC(=O)C=C2)c(=O)nc2sc(CC(=O)N3CCCCC3)nn12	9	5	0	-5	0	2	.	.	.
Cn1nnnc1SCC(=O)NCc1ccco1	0	1	0	1	-1	5	.	.	.
COC(=O)C[C@@H]1CC[C@@H](NC(=O)c2ccccc2F)[C@@H](CO)O1	.	.	.	1	0	.	.	.	.
O=C(NN=C1CCCCCCC1)C(=O)NC1CCCCC1	-5	1	0	-2	-2	1	.	.	.
Cn1cc(Cl)c(C(=O)Nc2cccc(Cl)c2Cl)n1	72*	21	-1	3	16	1	76*	-14	-1
N=C1/C(=C/c2ccc(-c3cccc(C(=O)O)c3)o2)C(=O)N=C2SC(CC(=O)N3CCOCC3)=NN12	79*	56*	25	33	2	6	58*	-13	2
Cc1cc(Cl)c(S(=O)(=O)NC(C(=O)O)c2ccccc2)cc1OCC(N)=O (centres undefined)	69*	6	2	1	-3	-3	44*	-17	18*
CC(=O)Nc1ccc(NC(=O)c2cccc(-c3cc4ccccc4oc3=O)c2)cc1	-14	-3	6	1	-1	3	.	.	.
CCN(CC)C(=O)COc1ccc2oc(-c3ccco3)cc(=O)c2c1	74*	20	4	-13	3	-1	49*	-4	-1
CCOC(=O)c1cc2c(=O)n3cccc(C)c3nc2n(Cc2ccco2)c1=NC(=O)c1cccnc1	52*	15	-19	11	2	15	44*	-11	6.9*
COc1ccc(N2CC(C(=O)N/N=C/c3ccccc3)CC2=O)cc1 (centres undefined)	14	10	-1	-2	-1	3	-23	-22	.
COc1ccc(CCC(=O)O)c(O)c1	53*	4	-1	2	2	-3	46*	-6	-3
SMILES	Scp1 inh	DNMT1 block	STEP block	SUMO1 PPI mod	LMPTP block	NadD inh	Scp-1 conf	MG interference	Scp-1 Tm shift
Cc1ccc2nc(-c3ccc(N4C(=NC(=O)CCC(=O)O)SC5CS(=O)(=O)CC54)cc3)sc2c1 (centres undefined)	51*	56*	0	9	2	17	55*	-13	-4
NS(=O)(=O)c1ccc(N2CCN(C(=O)C3COc4ccccc4O3)CC2)nc1 (centres undefined)	1	0	2	5	-1	3	.	.	.
O=C(N/N=C/c1ccc(F)cc1)c1ccccc1	-5	1	2	0	1	-5	.	.	.
CC(C(=O)Nc1nccs1)N1C(=O)C2CC=CCC2C1=O (centres undefined)	3	3	2	-3	-2	-1	.	.	.
O=C(COc1ccc(Cl)cc1)Nc1cccc(S(=O)(=O)NC2=NCCCCC2)c1	-9	3	2	2	1	4	.	.	.
Cc1nc2ccccc2c(-c2ccccc2)c1CC(=O)O	-6	-1	-4	-1	0	-1	.	.	.
COc1ccccc1OCCn1c(SCC(=O)O)nc2ccccc21	62*	17	3	2	-2	1	50*	-8	-16
CCCCn1c(N)c(N(CC(C)C)C(=O)C2CC(=O)N(Cc3ccccc3)C2)c(=O)[nH]c1=O (centres undefined)	-2	0	-1	-1	-1	4	-16	-13	.
Cn1cccc1/C=C1\SC(=S)N(NC(=O)c2ccccc2O)C1=O	-15	2	0	-13	4	1	.	.	.
CCN1CCCC1CNC(=O)c1cc(S(N)(=O)=O)ccc1OC (centres undefined)	34	0	0	0	0	1	.	.	.
C[C@H](CO)N1C[C@H](C)[C@@H](CN(C)S(=O)(=O)c2ccccc2)Oc2ccc(NC(=O)C3CC3)cc2C1=O	62*	6	1	-4	-2	3	0	-19	.
COc1cccc(-c2cc(C(F)(F)F)nc(-n3cc(C)cn3)n2)c1	55*	-1	1	2	1	-12	-15	-17	.
CCOc1ccc(CCNC(=O)/C=C/c2ccco2)cc1OCC	67*	4	1	-12	-2	-1	-9	-21	.
O=C(COc1ccccc1[N+](=O)[O-])N/N=C/C=C/c1ccco1	-7	2	2	-14	1	7	.	.	.
COc1ccccc1CNCc1cc(OC)c(OC)c(OC)c1	-3	0	2	1	1	2	.	.	.
